From ChEMBL document CHEMBL1149231, “2,5-Dihydropyrazolo[4,3-c]pyridin-3-ones: functionally selective benzodiazepine binding site ligands on the GABAA receptor” (Bioorg Med Chem Lett, 2004)

Experiments:
Type in all cases: cell-based
[1] = molecular target: T1, GABA-A receptor; alpha-3/beta-3/gamma-2 (Homo sapiens) (UniProt P18507+P28472+P34903); assay: Efficacy was determined against Gamma-aminobutyric acid A receptor, alpha 3 expressed in Xenopus oocytes; settings: Oocyte
How it was run: (§1)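 Cloned human α1β3γ2, α2β3γ2 or α3β3γ2 receptors transiently expressed in Xenopus oocytes; two-electrode voltage clamp; modulation of GABA EC20 current by a single test-compound concentration (nM, given per value); means ± SEM, n = 3-7.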

[2] = molecular target: T2, GABA-A receptor; alpha-1/beta-3/gamma-2 (Homo sapiens, UniProt P14867+P18507+P28472); assay: In vitro binding affinity against gamma-aminobutyric acid A receptor, alpha 1 expressed in L(tk) cells by displacement of [3H]Ro-151788
T2 sequence (P14867 whole entry): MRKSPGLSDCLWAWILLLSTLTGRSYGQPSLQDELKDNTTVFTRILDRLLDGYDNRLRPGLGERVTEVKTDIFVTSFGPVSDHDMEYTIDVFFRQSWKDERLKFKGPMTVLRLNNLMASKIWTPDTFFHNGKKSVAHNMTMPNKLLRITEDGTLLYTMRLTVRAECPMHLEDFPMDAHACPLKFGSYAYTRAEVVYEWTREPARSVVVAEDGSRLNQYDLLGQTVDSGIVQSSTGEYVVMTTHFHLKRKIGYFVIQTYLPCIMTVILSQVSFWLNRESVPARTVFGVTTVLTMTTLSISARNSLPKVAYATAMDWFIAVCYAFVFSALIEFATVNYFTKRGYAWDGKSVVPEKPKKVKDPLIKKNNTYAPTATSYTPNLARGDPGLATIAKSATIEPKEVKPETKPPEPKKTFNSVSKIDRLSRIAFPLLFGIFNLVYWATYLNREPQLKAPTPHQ
T2 sequence (P18507 whole entry): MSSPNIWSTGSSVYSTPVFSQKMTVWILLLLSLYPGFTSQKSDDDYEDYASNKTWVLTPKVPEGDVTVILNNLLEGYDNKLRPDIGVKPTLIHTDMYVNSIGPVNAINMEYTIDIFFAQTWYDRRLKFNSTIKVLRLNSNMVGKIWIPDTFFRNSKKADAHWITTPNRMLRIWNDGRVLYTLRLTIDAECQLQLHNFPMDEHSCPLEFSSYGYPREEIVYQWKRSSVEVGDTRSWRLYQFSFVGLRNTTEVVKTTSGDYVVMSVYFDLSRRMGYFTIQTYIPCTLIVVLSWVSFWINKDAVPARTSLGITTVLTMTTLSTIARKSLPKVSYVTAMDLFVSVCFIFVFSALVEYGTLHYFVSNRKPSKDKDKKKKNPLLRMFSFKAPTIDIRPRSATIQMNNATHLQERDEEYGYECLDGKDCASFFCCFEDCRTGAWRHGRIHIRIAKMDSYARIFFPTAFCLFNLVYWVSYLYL
T2 sequence (P28472 whole entry): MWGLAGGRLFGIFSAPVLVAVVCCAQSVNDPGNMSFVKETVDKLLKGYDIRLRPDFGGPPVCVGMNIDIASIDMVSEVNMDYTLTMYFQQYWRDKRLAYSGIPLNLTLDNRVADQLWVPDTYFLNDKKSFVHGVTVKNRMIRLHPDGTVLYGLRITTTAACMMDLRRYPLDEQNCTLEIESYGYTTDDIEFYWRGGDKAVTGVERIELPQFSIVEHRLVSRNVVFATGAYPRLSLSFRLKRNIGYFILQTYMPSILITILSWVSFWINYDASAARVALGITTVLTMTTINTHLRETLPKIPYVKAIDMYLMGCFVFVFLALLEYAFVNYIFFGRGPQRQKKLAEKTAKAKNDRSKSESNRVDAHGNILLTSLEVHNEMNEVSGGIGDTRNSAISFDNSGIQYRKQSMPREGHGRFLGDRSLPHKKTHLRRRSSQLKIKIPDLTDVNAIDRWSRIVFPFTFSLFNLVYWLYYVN
How it was run: (§2)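 Binding to cloned human α1β3γ2, α2β3γ2 or α3β3γ2 receptors stably expressed in L(tk-) cells, measured as displacement of [3H]Ro15-1788; means ± SEM, n = 3-7.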

[3] = molecular target: T1, GABA-A receptor; alpha-3/beta-3/gamma-2 (Homo sapiens); assay: Efficacy against human GABA-A receptor alpha-3-beta-3-gamma-2 subunits expressed in L(tk-) cells by whole-cell patch-clamp
How it was run: (§3)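 Whole-cell patch-clamp of L(tk-) cells stably expressing cloned human α1β3γ2, α2β3γ2 or α3β3γ2 receptors; full concentration-effect curves built; means ± SEM, n = 3-7.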

[4] = molecular target: T3, GABA-A receptor; alpha-1/beta-3/gamma-2 (Homo sapiens) (UniProt P14867+P18507+P28472); assay: Efficacy against human GABA-A receptor alpha-1-beta-3-gamma-2 subunits expressed in L(tk-) cells by whole-cell patch-clamp; how it was run: as §3
[5] = molecular target: T3, GABA-A receptor; alpha-1/beta-3/gamma-2 (Homo sapiens); assay: Efficacy was determined against gamma-aminobutyric acid A receptor, alpha 1 expressed in Xenopus oocytes; settings: Oocyte; how it was run: as §1
[6] = molecular target: T4, GABA-A receptor; alpha-3/beta-3/gamma-2 (Homo sapiens, UniProt P18507+P28472+P34903); assay: In vitro displacement of [3H]Ro-151788 from human GABA-A receptor alpha-3-beta-3-gamma-2 subunits expressed in L(tk-) cells; how it was run: as §2
T4 sequence (P18507 whole entry): T2 sequence (P18507 whole entry)
T4 sequence (P28472 whole entry): T2 sequence (P28472 whole entry)
T4 sequence (P34903 whole entry): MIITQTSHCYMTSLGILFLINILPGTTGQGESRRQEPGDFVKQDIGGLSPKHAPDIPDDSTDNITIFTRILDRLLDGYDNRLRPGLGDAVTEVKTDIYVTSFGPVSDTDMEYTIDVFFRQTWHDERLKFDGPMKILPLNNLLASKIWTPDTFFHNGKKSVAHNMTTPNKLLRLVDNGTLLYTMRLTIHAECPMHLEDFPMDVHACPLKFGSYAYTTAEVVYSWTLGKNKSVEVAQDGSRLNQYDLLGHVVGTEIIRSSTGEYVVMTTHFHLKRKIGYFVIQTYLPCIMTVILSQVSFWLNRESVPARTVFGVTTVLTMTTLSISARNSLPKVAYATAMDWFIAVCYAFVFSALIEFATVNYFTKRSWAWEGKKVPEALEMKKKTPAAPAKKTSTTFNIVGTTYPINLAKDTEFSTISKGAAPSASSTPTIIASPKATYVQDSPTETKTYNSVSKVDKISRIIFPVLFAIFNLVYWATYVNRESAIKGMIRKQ

[7] = molecular target: T4, GABA-A receptor; alpha-3/beta-3/gamma-2; assay: In vitro binding affinity against Gamma-aminobutyric acid A receptor, alpha 3 expressed in L(tk) cells by displacement of [3H]Ro-151788; how it was run: as §2
[8] = molecular target: T5, GABA-A receptor; alpha-2/beta-3/gamma-2 (Homo sapiens) (UniProt P18507+P28472+P47869); assay: Efficacy relative to GABA EC20 against human GABA-A receptor alpha-2-beta-3-gamma-2 subunits expressed in Xenopus oocytes; settings: Oocyte; how it was run: as §1
[9] = molecular target: T5, GABA-A receptor; alpha-2/beta-3/gamma-2 (Homo sapiens); assay: Efficacy against human GABA-A receptor alpha-2-beta-3-gamma-2 subunits expressed in L(tk-) cells by whole-cell patch-clamp; how it was run: as §3
[10] = molecular target: T6, GABA-A receptor; alpha-2/beta-3/gamma-2 (Homo sapiens, UniProt P18507+P28472+P47869); assay: In vitro displacement of [3H]Ro-151788 from human GABA-A receptor alpha-2-beta-3-gamma-2 subunits expressed in L(tk-) cells; how it was run: as §2
T6 sequence (P18507 whole entry): T2 sequence (P18507 whole entry)
T6 sequence (P28472 whole entry): T2 sequence (P28472 whole entry)
T6 sequence (P47869 whole entry): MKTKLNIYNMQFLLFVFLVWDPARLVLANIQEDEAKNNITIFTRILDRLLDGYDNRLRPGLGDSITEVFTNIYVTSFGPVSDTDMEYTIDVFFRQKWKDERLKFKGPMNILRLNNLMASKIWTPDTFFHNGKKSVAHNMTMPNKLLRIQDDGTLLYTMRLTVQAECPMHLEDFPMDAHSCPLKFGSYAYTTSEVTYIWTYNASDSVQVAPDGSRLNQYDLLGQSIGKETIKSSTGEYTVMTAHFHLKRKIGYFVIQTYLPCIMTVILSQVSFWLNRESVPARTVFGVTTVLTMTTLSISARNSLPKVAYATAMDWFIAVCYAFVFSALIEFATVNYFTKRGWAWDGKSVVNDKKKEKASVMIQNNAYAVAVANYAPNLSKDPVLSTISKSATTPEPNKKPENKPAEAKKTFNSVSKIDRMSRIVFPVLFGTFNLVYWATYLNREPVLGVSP

Question: `Oc1c2cnc3c(c2nn1-c1ccc(OC2CC2)cc1)CCCC3` was tested. Which Efficacy [1] did it give?
Answer: 62%

Question: And the Ki [2]?
Answer: 1.13 nM

Question: And the Efficacy [3]?
Answer: 54%

Question: What about the Efficacy [4] of the same compound?
Answer: -4.3%

Question: And the Efficacy [5]?
Answer: 19%

Question: And the Ki [6]?
Answer: 2.19 nM

Question: For `Oc1c2cnc3c(c2nn1-c1ccc(F)cc1)CCCC3`, which Efficacy [1] is on record?
Answer: 33%

Question: And the Ki [2]?
Answer: 0.29 nM

Question: And the Ki [7]?
Answer: 0.65 nM

Question: What about the Efficacy [5] of the same compound?
Answer: -2%

Question: `Oc1c2cnc3c(c2nn1-c1ccc(OC(F)(F)F)cc1)CCCC3` was tested. Which Efficacy [1] did it give?
Answer: 35%

Question: And the Ki [2]?
Answer: 7.33 nM

Question: And the Ki [7]?
Answer: 4.7 nM

Question: And the Efficacy [5]?
Answer: 14%

Question: Which Efficacy [1] does the source give for `Oc1c2cnc3c(c2nn1-c1ccc(OC2CCC2)cc1)CCCC3` here?
Answer: 36%

Question: And the Ki [2]?
Answer: 1.3 nM

Question: What about the Ki [7] of the same compound?
Answer: 2.55 nM

Question: And the Efficacy [5]?
Answer: 49%

Question: With `Oc1c2cnc3c(c2nn1-c1ccccn1)CCCC3` as the compound, how does the Efficacy [1] read?
Answer: -7%

Question: And the Ki [2]?
Answer: 0.57 nM

Question: And the Ki [7]?
Answer: 1.14 nM

Question: And the Efficacy [5]?
Answer: -39%

Question: What does the source list for `Oc1c2c(nn1-c1ccc(Cl)cc1)C1CN(Cc3ccncc3)CCC1N=C2` (centres undefined)?
Answer: Efficacy [1]: 199%; Ki [2]: 0.18 nM; Ki [7]: 0.56 nM; Efficacy [5]: 131%

Question: What does the source list for `Oc1c2c(nn1-c1ccc(Cl)cc1)C1CN(CC3CC3)CCC1N=C2` (centres undefined)?
Answer: Efficacy [1]: 123%; Ki [2]: 0.45 nM; Ki [7]: 7.45 nM; Efficacy [5]: 111%

Question: `COc1ccc(-n2nc3c4c(ncc3c2O)CCCC4)cc1` was tested. Which Efficacy [1] did it give?
Answer: 55%

Question: What about the Ki [2] of the same compound?
Answer: 0.31 nM

Question: What about the Ki [7] of the same compound?
Answer: 0.61 nM

Question: What about the Efficacy [5] of the same compound?
Answer: 15%

Question: Which Efficacy [1] does the source give for `Oc1c2cnc3c(c2nn1-c1ccc(OC(F)F)cc1)CCCC3` here?
Answer: 56%

Question: And the Ki [2]?
Answer: 1 nM

Question: And the Ki [7]?
Answer: 2.25 nM

Question: And the Efficacy [3]?
Answer: 34%

Question: And the Efficacy [4]?
Answer: 2%

Question: What about the Efficacy [5] of the same compound?
Answer: 21%

Question: Which results are given for `Oc1c2c(nn1-c1ccc(Cl)cc1)C1CCCCCC1N=C2` (centres undefined)?
Answer: Efficacy [1]: 87%; Ki [2]: 1.06 nM; Ki [7]: 4.27 nM; Efficacy [5]: 23%

Question: Which results are given for `Oc1c2c(nn1-c1ccc(OC(F)F)cc1)C1COCCC1N=C2` (centres undefined)?
Answer: Efficacy [1]: 32%; Ki [2]: 1.55 nM; Ki [7]: 6.4 nM; Efficacy [5]: 11%

Question: Which Efficacy [1] does the source give for `O=C(Cc1cccnc1)N1CCC2N=Cc3c(nn(-c4ccc(Cl)cc4)c3O)C2C1` (centres undefined) here?
Answer: 2.3%

Question: And the Ki [2]?
Answer: 3.15 nM

Question: And the Ki [7]?
Answer: 5.4 nM

Question: What about the Efficacy [5] of the same compound?
Answer: 49%

Question: `Oc1c2c(nn1-c1ccc(OC(F)F)cc1)C1CSCCC1N=C2` (centres undefined) was tested. Which Efficacy [1] did it give?
Answer: 25%

Question: And the Ki [2]?
Answer: 0.38 nM

Question: What about the Ki [7] of the same compound?
Answer: 0.89 nM

Question: What about the Efficacy [5] of the same compound?
Answer: 9%

Question: Which results are given for `Oc1c2c(nn1-c1ccc(Cl)cc1)C1CCCC1N=C2` (centres undefined)?
Answer: Efficacy [1]: 51%; Ki [2]: 0.44 nM; Ki [7]: 1.12 nM; Efficacy [5]: 19%

Question: With `O=c1c2c[nH]c3c(c-2nn1-c1ccc(Cl)cc1)CCCC3` as the compound, how does the Efficacy [1] read?
Answer: 93%

Question: And the Ki [2]?
Answer: 0.19 nM

Question: What about the Ki [7] of the same compound?
Answer: 1.03 nM

Question: What about the Efficacy [8] of the same compound?
Answer: 61%

Question: And the Efficacy [9]?
Answer: 43%

Question: And the Efficacy [3]?
Answer: 70%

Question: What about the Efficacy [4] of the same compound?
Answer: 17%

Question: What about the Efficacy [5] of the same compound?
Answer: 12%

Question: What about the Ki [10] of the same compound?
Answer: 0.77 nM
